Data on 19 molecules can be found in ChEMBL document CHEMBL1148625, “3-(1,1-dioxo-2H-(1,2,4)-benzothiadiazin-3-yl)-4-hydroxy-2(1H)-quinolinones, potent inhibitors of hepatitis C virus RNA-dependent RNA polymerase” (J Med Chem, 2006).

By IC50 is commonly meant the concentration that gives 50% inhibition. A word on the EC90: it is the concentration at which the effect reaches the 90% level. A low value points to an effect from little substance.

The target of assay [1] is RNA-directed RNA polymerase (Hepacivirus hominis, UniProt O39930). The experiment in a line: Inhibitory activity against HCV delta 21 NS5B RNA polymerase by SPA assay. Also on record: species or system Hepatitis C virus subtype 1b.
For assay [2], the target named is RNA-directed RNA polymerase (Hepacivirus hominis) (UniProt O39930). The experiment in a line: Inhibition of HCV RNA replication in Huh7 cells. As to conditions: Huh-7. The assay is classed as functional, cell-based. The essentials: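 Huh-7 subgenomic replicon cells were seeded at 3 × 10³/well in DMEM with 10% FCS, 1% NEAA and 1 mg/mL G418, and allowed 4 h to attach. Eleven 2.5-fold DMSO dilutions were added (final 10,000 to 1.0 nM) and cells incubated 40 h. Neo RNA was measured by TaqMan RT-PCR, normalised to cyclophilin against DMSO controls; n = 8 wells per dilution.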
Chain of RNA-directed RNA polymerase (Hepacivirus hominis) (O39930 1-591): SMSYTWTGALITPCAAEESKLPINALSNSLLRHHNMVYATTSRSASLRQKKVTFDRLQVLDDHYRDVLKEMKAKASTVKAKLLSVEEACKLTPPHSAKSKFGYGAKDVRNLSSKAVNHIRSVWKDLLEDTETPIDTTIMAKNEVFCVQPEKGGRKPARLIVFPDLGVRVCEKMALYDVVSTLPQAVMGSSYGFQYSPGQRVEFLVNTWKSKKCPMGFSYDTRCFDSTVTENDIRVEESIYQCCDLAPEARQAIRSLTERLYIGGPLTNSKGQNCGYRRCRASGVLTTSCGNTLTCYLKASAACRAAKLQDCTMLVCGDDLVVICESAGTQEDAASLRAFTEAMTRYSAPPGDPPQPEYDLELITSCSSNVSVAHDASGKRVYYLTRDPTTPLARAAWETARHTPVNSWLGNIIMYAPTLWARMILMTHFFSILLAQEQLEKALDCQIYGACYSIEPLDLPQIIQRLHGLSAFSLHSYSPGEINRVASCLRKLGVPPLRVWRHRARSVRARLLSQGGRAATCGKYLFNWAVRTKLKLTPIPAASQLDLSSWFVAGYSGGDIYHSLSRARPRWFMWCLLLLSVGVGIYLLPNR

Chain of RNA-directed RNA polymerase (O39930 whole entry): as the sequence (O39930 1-591) above

Molecule `CC(C)CCn1c(=O)c(C2=NS(=O)(=O)c3ccccc3N2)c(N)c2ccccc21` yielded a half-inhibitory concentration (IC50) in assay [1] greater than 10000 nM. Molecule `O=c1c(C2=NS(=O)(=O)c3ccccc3N2)c(O)c2ccccc2n1Cc1ccccn1` registered an IC50 in assay [1] of 2690 nM. The same measure, in the same setting: as for `CCC(C)CCn1c(=O)c(C2=NS(=O)(=O)c3ccccc3N2)c(O)c2ccccc21` (stereo unspecified), the figure is 65 nM; as for `CN(C)CCn1c(=O)c(C2=Nc3ccccc3S(=O)(=O)N2)c(O)c2ccccc21`, greater than 10000 nM. Take `O=c1c(C2=Nc3ccccc3S(=O)(=O)N2)c(O)c2ccccc2n1CC1CC1`: in assay [1], the 50% inhibitory concentration (IC50) worked out at 78 nM.

In assay [1], `C#CCCn1c(=O)c(C2=NS(=O)(=O)c3ccccc3N2)c(O)c2ccccc21` returned a half-inhibitory concentration (IC50) of 118 nM. Consider `O=c1c(C2=NS(=O)(=O)c3ccccc3N2)c(O)c2ccccc2n1Cc1ccoc1`, for which, in assay [1], the IC50 was found to be 27 nM. In addition, it took 2530 nM to reach the 90% level in assay [2] (EC90). Taken in the same sequence, the figures for `CC(C)(C)CCn1c(=O)c(C2=NS(=O)(=O)c3ccccc3N2)c(O)c2cc(NCCO)ccc21` were 48 nM and 1440 nM. The molecule `O=c1c(C2=NS(=O)(=O)c3ccccc3N2)c(O)c2ccccc2n1CCCC(F)(F)F` had an IC50 in assay [1] of 106 nM. On the same count and under the same terms, with `CCCCCn1c(=O)c(C2=Nc3ccccc3S(=O)(=O)N2)c(O)c2ccccc21` the figure was 80 nM. The same measure, in the same setting: with `C[S+]([O-])CCn1c(=O)c(C2=NS(=O)(=O)c3ccccc3N2)c(O)c2ccccc21` (stereo unspecified) the figure was 2540 nM. On the same count and under the same terms, as for `CC(C)CCn1c(=O)c(C2=Nc3ccccc3S(=O)(=O)N2)c(O)c2cc(NC(=O)C3CCCC3)ccc21`, the figure is 973 nM.

The molecule `O=c1c(C2=Nc3ccccc3S(=O)(=O)N2)c(O)c2cccc(F)c2n1CCC1CC1` gave an IC50 in assay [1] of 90 nM. With `CC(C)CCn1c(=O)c(C2=NS(=O)(=O)c3ccccc3N2)c(O)c2cc(OCC(N)=O)ccc21`, in assay [2], it took 2410 nM to reach the 90% level (EC90). Turning to `O=c1c(C2=Nc3ccccc3S(=O)(=O)N2)c(O)c2ccccc2n1Cc1ccc([N+](=O)[O-])cc1`, the IC50 in assay [1] turned out to be 2440 nM. Same read-out and setting: with `COCCn1c(=O)c(C2=Nc3ccccc3S(=O)(=O)N2)c(O)c2ccccc21` the figure was 819 nM; with `CCOC(=O)c1ccc2c(O)c(C3=Nc4ccccc4S(=O)(=O)N3)c(=O)n(CCC(C)C)c2c1`, greater than 10000 nM. For `CC(C)CCn1c(=O)c(C2=NS(=O)(=O)c3ccccc3N2)c(O)c2cc(N)ccc21`, the EC90 in assay [2] is 1200 nM. For the molecule `CC1CC1Cn1c(=O)c(C2=Nc3ccccc3S(=O)(=O)N2)c(O)c2ccccc21` (stereo unspecified), inhibition in assay [1] was half-maximal at 41 nM (IC50).
